{"data": "Experimental data collected from several papers", "FLT3 N841I": "Receptor-type tyrosine-protein kinase FLT3 (FLT3, Homo sapiens, UniProt P36888, N841I)", "FLT3": "Receptor-type tyrosine-protein kinase FLT3 (FLT3, Homo sapiens, UniProt P36888)", "FLT3 ITD": "Receptor-type tyrosine-protein kinase FLT3 (FLT3, Homo sapiens, UniProt P36888, ITD)", "FLT3 D835V": "Receptor-type tyrosine-protein kinase FLT3 (FLT3, Homo sapiens, UniProt P36888, D835V)", "FLT3 D835Y": "Receptor-type tyrosine-protein kinase FLT3 (FLT3, Homo sapiens, UniProt P36888, D835Y)", "FLT3 autoinhibited": "Receptor-type tyrosine-protein kinase FLT3, autoinhibited (FLT3, Homo sapiens, UniProt P36888)", "FLT3 R834Q": "Receptor-type tyrosine-protein kinase FLT3 (FLT3, Homo sapiens, UniProt P36888, R834Q)", "FLT3 D835H": "Receptor-type tyrosine-protein kinase FLT3 (FLT3, Homo sapiens, UniProt P36888, D835H)", "note": "Each line is one published result; the experiments were not run side by side."}
{"Compound": "COc1ccnn2ncc(-c3ccnc(N(C)C)n3)c12", "target": "FLT3 N841I", "effect on": "binding", "tested at": "1 µM", "remaining binding [%]": 100}
{"Compound": "CCS(=O)(=O)c1cc2cc(C[C@@](O)(CC(C)(C)c3ccc(F)cc3C(N)=O)C(F)(F)F)[nH]c2cn1", "target": "FLT3", "effect on": "cell-free assay", "method": "competition with immobilised ligand", "tested at": "1 µM", "remaining binding [%]": 97}
{"Compound": "O=C(NC1CCC1)c1ccc2nc(-c3cccc(NS(=O)(=O)NCCN4CCCCC4)c3)cn2c1", "target": "FLT3 ITD", "effect on": "cell-free assay", "method": "competition with immobilised ligand", "tested at": "10 µM", "remaining binding [%]": 100}
{"Compound": "O=C(c1ccc(Nc2ncc(Cl)c(-c3ccc(Cl)s3)n2)cc1)N1CCC(N2CCCC2)CC1", "target": "FLT3", "effect on": "binding", "method": "competition with immobilised ligand", "tested at": "1 µM", "remaining binding [%]": 10}
{"Compound": "CN(CCCC(F)(F)F)c1nccc(-c2cnn3ncccc23)n1", "target": "FLT3 D835V", "effect on": "binding", "tested at": "1 µM", "remaining binding [%]": 84}
{"Compound": "COc1cnc(Nc2cccc(S(N)(=O)=O)c2)nc1N1CCN(c2ccccc2)C(=O)C1", "target": "FLT3 N841I", "effect on": "binding", "method": "competition with immobilised ligand", "tested at": "1 µM", "remaining binding [%]": 96}
{"Compound": "COc1ncc2cc3ccccc3nc2c1C#N", "target": "FLT3 D835Y", "effect on": "cell-free assay", "method": "competition with immobilised ligand", "tested at": "5 µM", "remaining binding [%]": 92}
{"Compound": "c1cncc(-c2cccc(Nc3nccc(NC4CCCCC4)n3)c2)c1", "target": "FLT3 autoinhibited", "effect on": "binding", "method": "competition with immobilised ligand", "tested at": "10 µM", "remaining binding [%]": 3.6}
{"Compound": "CN1CCN(c2ccc(Nc3nccc(-c4ccccc4)n3)cc2C(F)(F)F)CC1", "target": "FLT3 R834Q", "effect on": "binding", "tested at": "10 µM", "remaining binding [%]": 15}
{"Compound": "O=C(NCCCN1CCOCC1)c1ccc(Nc2nccc(-c3cc4ccccc4s3)n2)cc1", "target": "Receptor-type tyrosine-protein kinase FLT3 (FLT3, Homo sapiens, UniProt P36888, D835V/ITD)", "effect on": "binding", "method": "competition with immobilised ligand", "tested at": "1 µM", "remaining binding [%]": 12}
{"Compound": "C[C@@H](c1ccc(-n2cnc3c(N)ncnc32)cc1)N1CCc2nn(C)c(Cc3ccccc3)c2C1=O", "target": "FLT3 N841I", "effect on": "binding", "method": "competition with immobilised ligand", "tested at": "0.1 µM", "remaining binding [%]": 97}
{"Compound": "CNCc1ccccc1-c1csc([C@H](C)Nc2nc(C)nc3cc(OC)c(OC)cc23)c1", "target": "FLT3 ITD", "effect on": "cell-free assay", "method": "competition with immobilised ligand", "tested at": "1 µM", "remaining binding [%]": 99}
{"Compound": "O=C(c1ccc(Nc2nccc(-c3cc4ccccc4s3)n2)cc1)N1CCC(N2CCCC2)CC1", "target": "FLT3 D835H", "effect on": "binding", "method": "competition with immobilised ligand", "tested at": "1 µM", "remaining binding [%]": 29}
{"Compound": "Cc1noc([C@H]2C[C@@H](c3ccc(C(F)(F)F)cc3)CN(C(=O)N3CCS(=O)(=O)C3)C2)n1", "target": "FLT3 D835H", "effect on": "cell-free assay", "method": "competition with immobilised ligand", "tested at": "1 µM", "remaining binding [%]": 100}
{"Compound": "O=C(Nc1c[nH]nc1C(=O)NC1CCNCC1)c1cc(F)cc(F)c1", "target": "FLT3 D835Y", "effect on": "binding", "method": "competition with immobilised ligand", "tested at": "1 µM", "remaining binding [%]": 89}
{"Compound": "O=C(NCCCN1CCOCC1)c1ccc(Nc2ncc(Cl)c(-c3ccc(Cl)s3)n2)cc1", "target": "FLT3", "effect on": "binding", "method": "competition with immobilised ligand", "tested at": "1 µM", "remaining binding [%]": 7.7}
{"Compound": "CNC(=O)[C@@H]1CC[C@@H](n2c(-c3ccc4cnccc4c3)nc3ccc(C(=O)NCc4cccc(C(N)=O)c4)cc32)C1", "target": "FLT3", "effect on": "binding", "method": "competition with immobilised ligand", "tested at": "1 µM", "remaining binding [%]": 100}
{"Compound": "CCN1CCN(Cc2ccc(C(=O)Nc3ccc(C)c(Oc4ccc5c(c4)CC(=O)N5)c3)cc2C(F)(F)F)CC1", "target": "FLT3 R834Q", "effect on": "binding", "method": "competition with immobilised ligand", "tested at": "1 µM", "remaining binding [%]": 100}
{"Compound": "O=C(O)[C@H]1[C@H](Cn2nnc3ccccc3c2=O)CC[C@@H]1C(=O)c1ccc(OCCC2CCOCC2)cc1", "target": "FLT3 R834Q", "effect on": "cell-free assay", "method": "competition with immobilised ligand", "tested at": "1 µM", "remaining binding [%]": 96}
{"Compound": "COc1cnc(Nc2cccc(S(N)(=O)=O)c2)nc1N1CCN(c2ccccc2)CC1", "target": "FLT3 R834Q", "effect on": "binding", "method": "competition with immobilised ligand", "tested at": "1 µM", "remaining binding [%]": 54}
{"Compound": "N[C@H]1CCN(c2nccc(-c3cnn4ncccc34)n2)C1", "target": "FLT3 D835V", "effect on": "binding", "tested at": "1 µM", "remaining binding [%]": 61}
{"Compound": "O=C(NCC1CCOCC1)c1n[nH]cc1NC(=O)c1c(F)cccc1F", "target": "FLT3 R834Q", "effect on": "binding", "method": "competition with immobilised ligand", "tested at": "1 µM", "remaining binding [%]": 77}
{"Compound": "O=C(c1ccc(Nc2ncc(Cl)c(-c3cc4ccccc4s3)n2)cc1)N1CCC(N2CCCC2)CC1", "target": "FLT3 D835Y", "effect on": "binding", "method": "competition with immobilised ligand", "tested at": "1 µM", "remaining binding [%]": 3.7}
{"Compound": "CN(C)c1nccc(-c2cnc3ncccn23)n1", "target": "FLT3", "effect on": "binding", "tested at": "1 µM", "remaining binding [%]": 100}
{"Compound": "CN1CCN(c2ccc(Nc3nccc(-c4cccc([N+](=O)[O-])c4)n3)cc2C(F)(F)F)CC1", "target": "FLT3 R834Q", "effect on": "binding", "tested at": "10 µM", "remaining binding [%]": 3.7}
{"Compound": "Nc1ncc2c(n1)-c1c([nH]c3ccc(C#CC4CC4)cc13)CCCC2", "target": "FLT3 D835V", "effect on": "binding", "method": "competition with immobilised ligand", "tested at": "1 µM", "remaining binding [%]": 92}
{"Compound": "C[C@@H]1CCN(c2nccc(-c3cnn4ncccc34)n2)C1", "target": "FLT3 autoinhibited", "effect on": "binding", "tested at": "1 µM", "remaining binding [%]": 78}
{"Compound": "NS(=O)(=O)c1cc(NC(=O)C2(c3ccccc3Cl)CC2)ccc1Oc1cccc(Cl)c1", "target": "Receptor-type tyrosine-protein kinase FLT3 (FLT3, Homo sapiens, UniProt P36888, F691L/ITD)", "effect on": "cell-free assay", "method": "competition with immobilised ligand", "tested at": "1 µM", "remaining binding [%]": 100}
{"Compound": "C=CC(=O)N1CCC(C(=O)NCC(=O)N2CCN(c3nc(-c4cnc(N)nc4C(F)F)nc(N4CCOCC4)n3)CC2)CC1", "target": "FLT3 autoinhibited", "effect on": "binding", "method": "competition with immobilised ligand", "tested at": "1 µM", "remaining binding [%]": 99}
{"Compound": "COc1cc(-c2cn(C3CCc4ccccc4N(CC(F)(F)F)C3=O)nn2)ccc1-n1ccc(C)n1 (centres unmarked)", "target": "FLT3", "effect on": "cell-free assay", "method": "competition with immobilised ligand", "tested at": "1 µM", "remaining binding [%]": 85}
{"Compound": "F[C@@H]1CCN(c2nccc(-c3cnn4ncccc34)n2)C1", "target": "FLT3 autoinhibited", "effect on": "binding", "tested at": "1 µM", "remaining binding [%]": 100}
{"Compound": "Cc1c(C(=O)O)cc(-c2ccc(C3CCNCC3)cc2)c2ccc(-c3ccc(C(F)(F)F)cc3)cc12", "target": "FLT3", "effect on": "binding", "method": "competition with immobilised ligand", "tested at": "1 µM", "remaining binding [%]": 100}
{"Compound": "CN(c1nccc(-c2cnn3ncccc23)n1)C1CC1", "target": "FLT3 R834Q", "effect on": "binding", "tested at": "1 µM", "remaining binding [%]": 100}
{"Compound": "COc1ccc2c(O[C@@H]3C[C@H]4C(=O)N[C@]5(C(=O)O)CC5/C=C\\CCCCC[C@H](NC(=O)OC5CCCC5)C(=O)N4C3)cc(-c3csc(NC(=O)C(C)C)n3)nc2c1C (some centres unmarked)", "target": "FLT3 R834Q", "effect on": "cell-free assay", "method": "competition with immobilised ligand", "tested at": "1 µM", "remaining binding [%]": 92}
{"Compound": "Cc1cnc(Nc2ccc(C(=O)N3CCC(N4CCCC4)CC3)cc2)nc1-c1cc2ccccc2s1", "target": "FLT3 autoinhibited", "effect on": "binding", "method": "competition with immobilised ligand", "tested at": "1 µM", "remaining binding [%]": 9.5}
